Data on five molecules can be found in ChEMBL document CHEMBL1255303, “In vitro and in vivo antifungal activities of T-2307, a novel arylamidine” (2008).

Each structure is given as a SMILES string. ≈ marks a conversion by molar mass, not a printed value. Calls of active or inactive are those of the source. The calls are words filed in the database; no cut-off is given here. Starred links: 1 amine or outer side, 2 acyl side, 3 side chain; linkers in the order of their positions; H or OH if unused. Positions of bridges follow the written chain, without caps; N, C: chain ends. Non-standard residues stand in square brackets, D forms with d. Residues, ends and D or L forms follow the SMILES beside them. *: point of attachment. hTyr(3S-OH,4S-OH,3'-OSO3H) = N[C@H](C(=O)O)[C@H](O)[C@@H](O)c1ccc(O)c(OS(=O)(=O)O)c1; Orn(4R-OH,5R-OH) = O=C([C@H](C[C@@H](O)[C@@H](O)N[*:3])N[*:1])[*:2]; Pro(3S-OH,4S-Me) = C[C@H]1CN[C@H](C(=O)O)[C@H]1O; X1 = CCCCCOc1ccc(-c2cc(-c3ccc(C(=O)*)cc3)no2)cc1; Gln(3R-OH) = NC(=O)C[C@@H](O)[C@H](N)C(=O)O; Hyp = O=C(O)[C@@H]1C[C@@H](O)CN1 A value given as a limit tells only on which side of the number the result lay.

The test system of one assay is Candida tropicalis. The assay is described as follows: Antifungal activity against Candida tropicalis IFO 1400 after 48 hrs by broth microdilution method. Particulars: IFO 1400, 48 h. Format: functional. In a few lines:
(§1)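 CLSI M27-A2 (yeasts) / M38-A (moulds) broth microdilution in RPMI 1640 buffered to pH 7.0 with 0.165 M MOPS. Malassezia furfur got the same medium supplemented with glucose, bile salts, glycerol, glycerol monostearate and Tween 20. Final inoculum 0.65 × 10^3–2.5 × 10^3 CFU/ml for yeasts and 0.87 × 10^4–3.8 × 10^4 CFU/ml for filamentous fungi. Incubation at 35°C except M. racemosus and F. solani, which were held at 30°C.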

The test system of assay [1] is Candida albicans. The assay is described as follows: Antifungal activity against Candida albicans TIMM 1623 infected ICR mouse assessed as delay in mortality of mouse at 0.2 mg/kg after 6 days. Format: functional, organism-based. On the set-up: dose 0.2 mg/kg. In a few lines: (§2)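 Male ICR mice, 4 weeks old and SPF, were made neutropenic with intraperitoneal cyclophosphamide. The schedule was 200 mg/kg on day −3 (day −4 for Cryptococcus) plus 100 mg/kg on day +1. Infection was by tail-vein injection of 0.2 ml suspension: C. albicans 3.0 × 10^4, C. neoformans 9.1 × 10^4, A. fumigatus conidia 8.4 × 10^4 CFU/mouse. Drugs were given subcutaneously once daily for 7 days from 2 h post-infection; controls received saline. Groups had 8–10 mice.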

Assay [2] has as its system Candida albicans. The assay is described as follows: Antifungal activity against Candida albicans ATCC 10261 after 48 hrs by broth microdilution method. Format: functional. Conditions: ATCC 10261, 48 h. The procedure, abridged: as §1
Assay [3] deals with Candida albicans. The assay is described as follows: Antifungal activity against Candida albicans TIMM 1623 infected ICR mouse assessed as delay in mortality of mouse at 0.1 mg/kg after 6 days. Format: functional, organism-based. Also noted: dose 0.1 mg/kg. The procedure, abridged:
as §2

Assay [4] deals with Cryptococcus neoformans. The assay is described as follows: Antifungal activity against Cryptococcus neoformans ATCC 90112 infected ICR mouse assessed as delay in mortality of mouse at 0.3 mg/kg after 9 days. Also noted: dose 0.3 mg/kg. The format is functional, organism-based. The procedure, abridged: as §2
In assay [5] the test system is Cryptococcus neoformans. The assay is described as follows: Antifungal activity against Cryptococcus neoformans ATCC 90112 infected ICR mouse after 9 days. Conditions: ATCC 90112, 216 h. The format is functional. The procedure, abridged:
as §2

In assay [6] the test system is Candida albicans. The assay is described as follows: Antifungal activity against Candida albicans TIMM 1623 infected ICR mouse assessed as delay in mortality of mouse at 0.01 mg/kg after 6 days. The format is functional, organism-based. On the set-up: dose 0.01 mg/kg. The procedure, abridged:
as §2

Assay [7] has as its system Cryptococcus neoformans. The assay is described as follows: Antifungal activity against Cryptococcus neoformans ATCC 90112 infected ICR mouse assessed as delay in mortality of mouse at 0.1 mg/kg after 9 days. The format is functional, organism-based. Also noted: dose 0.1 mg/kg. The procedure, abridged: as §2

On to `CCCCCOc1ccc(-c2cc(-c3ccc(C(=O)N[C@H]4C[C@@H](O)[C@@H](O)NC(=O)[C@@H]5[C@@H](O)[C@@H](C)CN5C(=O)[C@H]([C@H](O)CC(N)=O)NC(=O)[C@H]([C@H](O)[C@@H](O)c5ccc(O)c(OS(=O)(=O)O)c5)NC(=O)[C@@H]5C[C@@H](O)CN5C(=O)[C@H]([C@@H](C)O)NC4=O)cc3)no2)cc1` [MICAFUNGIN] (X1-[Orn(4R-OH,5R-OH)]T[Hyp][hTyr(3S-OH,4S-OH,3'-OSO3H)][Gln(3R-OH)][Pro(3S-OH,4S-Me)]; lactam 1-C), for which, in the assay on Candida tropicalis, the MFC was over 64 µg/mL and inhibition of growth (MIC) required 0.0625 µg/mL (≈ 0.0492 µM). Also, in the assay with Candida albicans [1], the outcome was Active. Besides, in the assay on Candida albicans [2], the MFC came out at 0.25 µg/mL (≈ 0.197 µM) and the MIC came out at 0.0313 µg/mL (≈ 0.0246 µM).

For `OC(Cn1cncn1)(Cn1cncn1)c1ccc(F)cc1F` [FLUCONAZOLE], the MFC against Candida tropicalis and against Candida albicans [2] was over 64 µg/mL throughout. The MIC is 2 µg/mL (≈ 6.53 µM) with Candida tropicalis and 0.125 µg/mL (≈ 0.408 µM) in the assay with Candida albicans [2].

Take `C[C@@H]1[C@H](O)[C@@H](C)/C=C/C=C/C=C/C=C/C=C/C=C/C=C/[C@H](O[C@@H]2O[C@H](C)[C@@H](O)[C@H](N)[C@@H]2O)C[C@@H]2O[C@](O)(C[C@@H](O)C[C@@H](O)[C@H](O)CC[C@@H](O)C[C@@H](O)CC(=O)O[C@H]1C)C[C@H](O)[C@H]2C(=O)O` [AMPHOTERICIN B]: the MFC came to 1 µg/mL (≈ 1.08 µM) with Candida tropicalis and 2 µg/mL (≈ 2.16 µM) with Candida albicans [2]. In addition, the MIC in the assay with Candida tropicalis and in the assay with Candida albicans [2] was 1 µg/mL (≈ 1.08 µM) throughout. Moreover, the outcome with Candida albicans [3] and with Cryptococcus neoformans [4] was Active. In the assay on Cryptococcus neoformans [5], this molecule displayed an ED50 of 0.199 mg/kg.

On to `N=C(N)c1ccc(OCCCC2CCN(CCCOc3ccc(C(=N)N)cc3)CC2)cc1`, for which the result in the assay on Candida albicans [6] and in the assay on Cryptococcus neoformans [7] was Active. Also, the figures for the MFC in the assay on Candida tropicalis and in the assay on Candida albicans [2] were 4 µg/mL (≈ 9.14 µM) and over 64 µg/mL, respectively. Further, the MIC was determined as 0.0005 µg/mL (≈ 0.00114 µM) in the assay on Candida tropicalis and 0.001 µg/mL (≈ 0.00229 µM) against Candida albicans [2]. In the assay on Cryptococcus neoformans [5], this molecule came in with an ED50 of 0.117 mg/kg.

Regarding `C[C@@H](c1ncncc1F)[C@](O)(Cn1cncn1)c1ccc(F)cc1F` [VORICONAZOLE], in the assay with Candida tropicalis, the MFC was over 64 µg/mL and the MIC is 0.0625 µg/mL (≈ 0.179 µM). In the assay on Candida albicans [2], this molecule registered an MFC of over 64 µg/mL and an MIC of 0.0039 µg/mL (≈ 0.0112 µM).
